Screening results as filed in PubChem BioAssay.
This is one part of a sample in which hits are shown more often than they occur.
TNAP act DEA – human TNAP activation, intermediate phosphate acceptor; purified TNAP, CDP-star luminescence, 100 mM DEA, 30 min; active compounds read high; scale: 0 levamisole-inhibited, 1 vehicle-only enzyme; AID 813; 64,000 tested, under 10 active; activation factor at 20 µM;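 active = activation factor of at least 2 at 20 µM, relative to controls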
Target sequence (P05186 whole entry, looked up): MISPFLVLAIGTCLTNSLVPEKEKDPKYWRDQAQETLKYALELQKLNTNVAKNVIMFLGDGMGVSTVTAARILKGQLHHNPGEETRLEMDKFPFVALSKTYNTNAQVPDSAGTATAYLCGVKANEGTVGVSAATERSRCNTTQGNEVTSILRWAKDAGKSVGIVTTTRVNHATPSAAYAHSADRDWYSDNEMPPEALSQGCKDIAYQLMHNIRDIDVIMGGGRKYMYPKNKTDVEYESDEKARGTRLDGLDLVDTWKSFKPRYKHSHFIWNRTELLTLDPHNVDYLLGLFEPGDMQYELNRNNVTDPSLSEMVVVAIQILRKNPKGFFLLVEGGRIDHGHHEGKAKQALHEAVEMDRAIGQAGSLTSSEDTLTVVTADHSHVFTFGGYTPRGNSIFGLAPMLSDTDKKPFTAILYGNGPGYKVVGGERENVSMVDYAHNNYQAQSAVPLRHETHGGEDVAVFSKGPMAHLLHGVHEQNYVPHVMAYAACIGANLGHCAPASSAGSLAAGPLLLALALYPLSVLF
Candida biofilm – kills Candida albicans biofilms | C. albicans biofilm + clotrimazole, Alamar Blue | inhibition, % at 6 µM | hit rate 0.14% among 85,000 | AID 834;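 active = inhibition above 20%; inactive = inhibition below 20%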;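 note: preformed 24 hr biofilms exposed to compound for 48 hr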
HEK293 NFkB inh – inhibitors of the PMA/ionomycin-induced NF-kB reporter in HEK293 cells; inhibition, % at 3 µM; hit rate 0.21% among 62,000; HEK-293 NF-kB luciferase reporter, luminescence;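 active = inhibition above the mean of all tested compounds plus 3 SD, cut at about 40% in these data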
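Timing: 1 h pretreatment, 16 h stimulation, 37 °C; system: HEK-293 cells with stable firefly luciferase reporter driven by four HIV NF-kB elements; doses: 3 µM once, 0.30% DMSO; measured by: luciferase luminescence; control set: DMSO and 10 µM reference inhibitor; repeats: single test; reagent: PMA plus ionomycin mix as NF-kB-activating stimulus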
Jurkat viability – cytotoxic compounds reducing Jurkat cell viability | Jurkat E6.1 viability, ATP luminescence, 48 h | hit rate 1.2% among 56,000 | inhibition, % at 4 µM;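 active = inhibition above the mean inhibition of all tested compounds plus 3 SD, cut at about 28% in these data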
MMP-13 inhibitor – inhibitors of human MMP13. MMP-13 fTHP FRET cleavage, Mca fluorescence. AID 570. inhibition, % at 4 µM. hit rate 0.07% among 65,000;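 active = inhibition above the mean of compound-free control plate wells plus 3 SD, cut at about 14% in these data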
A number is an active result.

Results for COc1ccccc1-c1cc(C(F)(F)F)nc(S(=O)(=O)CCCC(=O)N2CCOCC2)n1 ?
TNAP act DEA: inactive; Candida biofilm: inactive; HEK293 NFkB inh: inactive; Jurkat viability: 61.9; MMP-13 inhibitor: inactive

What do the screens show for `COc1ccc(OC)c(NS(=O)(=O)c2ccc(SC)cc2)c1`?
TNAP act DEA: inactive; Candida biofilm: inactive; HEK293 NFkB inh: inactive; Jurkat viability: 78; MMP-13 inhibitor: inactive

Results for Cc1nn2c([nH]c(=O)c3ccccc32)c1C=O ?
Candida biofilm: inactive

What do the screens show for `Cn1c(N2C(=O)CC(Cc3ccccc3)C2=O)nc2ccccc21` (centres undefined)?
Candida biofilm: inactive

What do the screens show for `CC(=O)c1c(C)[nH]c(C(=O)N2CCc3ccccc32)c1C`?
TNAP act DEA: inactive; Candida biofilm: inactive; HEK293 NFkB inh: inactive; Jurkat viability: inactive; MMP-13 inhibitor: inactive

Results for Cc1cc(N2CCN(c3nc4ccccc4s3)CC2)n2ncnc2n1 ?
TNAP act DEA: inactive; Candida biofilm: inactive; HEK293 NFkB inh: inactive; Jurkat viability: 82.9; MMP-13 inhibitor: inactive

How did CCOc1ccccc1CN(Cc1ccco1)S(=O)(=O)c1ccc(-n2cnnn2)c(OC)c1 do in these assays?
TNAP act DEA: inactive; HEK293 NFkB inh: inactive; Jurkat viability: 67.3; MMP-13 inhibitor: inactive

Results for COCCN1Cc2cccc(C(=O)Nc3cccnc3)c2C1=O ?
TNAP act DEA: inactive; Candida biofilm: inactive; HEK293 NFkB inh: inactive; Jurkat viability: inactive; MMP-13 inhibitor: inactive

How did Cn1c(SC2=CS(=O)(=O)c3ccccc32)nc2ccccc21 do in these assays?
TNAP act DEA: inactive; Candida biofilm: inactive; HEK293 NFkB inh: inactive; Jurkat viability: 73.1; MMP-13 inhibitor: inactive

How did CCC(=O)N1CCN(c2nc(-c3ccccc3)c3c(c2C#N)CCCC3)CC1 do in these assays?
TNAP act DEA: inactive; Candida biofilm: inactive

How did CNc1nc(C)c(C(=O)OCC(=O)OC)s1 do in these assays?
TNAP act DEA: inactive; Candida biofilm: inactive; HEK293 NFkB inh: inactive; Jurkat viability: inactive; MMP-13 inhibitor: inactive

Results for CCCCNC(=O)c1ccc2c(c1)N(CC)C(=O)c1ccccc1S2(=O)=O ?
TNAP act DEA: inactive; Candida biofilm: inactive; HEK293 NFkB inh: inactive; Jurkat viability: inactive; MMP-13 inhibitor: inactive

Results for COc1cc(NS(=O)(=O)c2ccc(C)cc2)c2ncccc2c1 ?
TNAP act DEA: inactive; Candida biofilm: inactive; HEK293 NFkB inh: inactive; Jurkat viability: 79; MMP-13 inhibitor: inactive

How did O=C(Nc1ccn(-c2ccccc2)n1)c1ccc(S(=O)(=O)N2CCCCCC2)cc1 do in these assays?
TNAP act DEA: inactive; Candida biofilm: inactive; HEK293 NFkB inh: inactive; Jurkat viability: 34; MMP-13 inhibitor: inactive

Results for Cc1cc(/C=N/Nc2ccc([N+](=O)[O-])cn2)c(C)n1-c1ccccc1 ?
Candida biofilm: 25.3

How did CN(CCOC(=O)c1ccco1)Cc1ccccc1 do in these assays?
Candida biofilm: 70.4

What do the screens show for `Cc1cc(Cl)ccc1OCCCC(=O)NO`?
TNAP act DEA: inactive; Candida biofilm: inactive; HEK293 NFkB inh: inactive; Jurkat viability: 93.3; MMP-13 inhibitor: inactive

What do the screens show for `Cn1c(SCCCC(=O)c2ccc(Br)cc2)nnc1-c1ccncc1`?
Candida biofilm: inactive

How did O=C(c1cccc(F)c1)N1CCN(c2cccc(Cl)c2)CC1 do in these assays?
TNAP act DEA: inactive; Candida biofilm: inactive; HEK293 NFkB inh: inactive; Jurkat viability: 80; MMP-13 inhibitor: inactive

How did N=c1c2c(-c3ccccc3)c(-c3ccccc3)n(Cc3ccco3)c2ncn1Cc1ccco1 do in these assays?
TNAP act DEA: inactive; Candida biofilm: inactive; HEK293 NFkB inh: inactive; Jurkat viability: 47; MMP-13 inhibitor: inactive

How did CC(C)(C)NC(=O)Cn1c(-c2nonc2N)nc2ccccc21 do in these assays?
Candida biofilm: inactive

Results for O=C(Cc1n[nH]c(=O)c2ccccc12)OCC(=O)c1ccc2c(c1)OCCO2 ?
TNAP act DEA: inactive; Candida biofilm: inactive; HEK293 NFkB inh: inactive; Jurkat viability: 91; MMP-13 inhibitor: inactive

What do the screens show for `O=P(O)(CN1CCCCC1)C1CCCCC1O` (centres undefined)?
TNAP act DEA: inactive; HEK293 NFkB inh: inactive; Jurkat viability: inactive; MMP-13 inhibitor: inactive

How did Cc1ccc(N2CCn3c2nc2c3c(=O)n(CCc3ccccc3)c(=O)n2C)cc1 do in these assays?
TNAP act DEA: inactive; Candida biofilm: inactive; HEK293 NFkB inh: inactive; Jurkat viability: inactive; MMP-13 inhibitor: inactive

What do the screens show for `COc1ccccc1C(=O)N1CCN(c2cccc(Cl)c2)CC1`?
TNAP act DEA: inactive; Candida biofilm: inactive; HEK293 NFkB inh: 40; MMP-13 inhibitor: inactive

How did CCCCC(=O)Nc1ccc(Cl)cn1 do in these assays?
TNAP act DEA: inactive; Candida biofilm: inactive; HEK293 NFkB inh: inactive; Jurkat viability: inactive; MMP-13 inhibitor: inactive

Results for COc1ccc(OC)c(NS(=O)(=O)c2ccc(NC(C)=O)cc2)c1 ?
Candida biofilm: inactive
